# Experimental data from different studies.
# Each line is one published result; the experiments were not run side by side.
# Target: Mitotic checkpoint serine/threonine-protein kinase BUB1 (BUB1, Homo sapiens, UniProt O43683)
SMILES,read-out,technique,concentration,remaining binding [%]
CNCc1ccccc1-c1csc([C@@H](C)Nc2nc(C)nc3cc(OC)c(OC)cc23)c1,cell-free assay,competition with immobilised ligand,1 µM,100
CN(C)c1nccc(-c2cnn3ncccc23)n1,binding,,1 µM,74
COc1cnc(Nc2cccc(S(N)(=O)=O)c2)nc1N1CCN(c2ccccc2)CC1,binding,competition with immobilised ligand,1 µM,69
CC1CCCN1c1nccc(-c2cnn3ncccc23)n1 (stereo not shown),binding,,1 µM,100
CCc1ccccc1C(=O)Nc1n[nH]c2c(C)c(F)c(C3C(C#N)=C(C)N(C)C(C)=C3C#N)cc12,cell-free assay,competition with immobilised ligand,1 µM,100
Cc1cnc(Nc2ccc(C(=O)N3CCC(N4CCCC4)CC3)cc2)nc1-c1cc2ccccc2s1,binding,competition with immobilised ligand,1 µM,39
CN([C@@H]1CCc2c(CC(=O)O)c3ccccc3n2C1)S(=O)(=O)c1ccc(F)cc1,cell-free assay,competition with immobilised ligand,1 µM,79
COc1cnc(Nc2cccc(S(N)(=O)=O)c2)nc1N1CCN(c2ccccc2)C(=O)C1,binding,competition with immobilised ligand,1 µM,79
C[C@@H](c1ccc(-n2cnc3c(N)ncnc32)cc1)N1CCc2nn(C)c(Cc3ccccc3)c2C1=O,binding,competition with immobilised ligand,0.1 µM,91
Cc1nc(Cc2cccc(C(F)(F)F)c2)sc1-c1ccc(C(N)=O)nc1,cell-free assay,competition with immobilised ligand,1 µM,100
Nc1ncc2c(n1)-c1c([nH]c3ccc(C#CC4CC4)cc13)CCCC2,binding,competition with immobilised ligand,1 µM,78
O=C(NCCCN1CCOCC1)c1ccc(Nc2nccc(-c3cc4ccccc4s3)n2)cc1,binding,competition with immobilised ligand,1 µM,72
O=C(NCC1CCOCC1)c1n[nH]cc1NC(=O)c1c(F)cccc1F,binding,competition with immobilised ligand,1 µM,71
CN(C)CC#Cc1ccc(OCCCc2sc(N3CCc4cccc(C(=O)Nc5nc6ccccc6s5)c4C3)nc2C(=O)O)c(F)c1,cell-free assay,competition with immobilised ligand,1 µM,81
CN(C)c1ncc(F)c(-c2cnn3ncccc23)n1,binding,,1 µM,100
FC(F)(F)Oc1cccc(-c2cnc3ccc(-c4ccncc4)nn23)c1,cell-free assay,competition with immobilised ligand,5 µM,13
F[C@@H]1CCN(c2nccc(-c3cnn4ncccc34)n2)C1,binding,,1 µM,72
O=C(c1ccc(Nc2ncc(Cl)c(-c3cc4ccccc4s3)n2)cc1)N1CCC(N2CCCC2)CC1,binding,competition with immobilised ligand,1 µM,53
CCOCCn1cc(C(=O)Nc2ccc(-n3nc(-c4cccnc4)cc3C(F)(F)F)cn2)ccc1=O,cell-free assay,competition with immobilised ligand,1 µM,79
N[C@H]1CCN(c2nccc(-c3cnn4ncccc34)n2)C1,binding,,1 µM,97
CCCCN(CCCC)C(=O)CN1C[C@H](c2cc(OC)c3c(c2)OCO3)[C@@H](C(=O)O)[C@@H]1CC(C)(C)CCC,cell-free assay,competition with immobilised ligand,1 µM,75.4
C[C@H]1CCN(c2nccc(-c3cnn4ncccc34)n2)C1,binding,,1 µM,52
